This is a sample that favours compounds with a hit; in the whole collection about 2.3% have one here.
Bim-Mcl-1: inhibitors of Bim peptide binding to Mcl-1, primary screen, biochemical, bead-based flow cytometry, multiplex; Induced myeloid leukemia cell differentiation protein Mcl-1 (Homo sapiens), Q07820; Bim peptide-Mcl-1 binding; inhibition, % at 10 µM; 190,000 tested, 0.1% active; AID 1009, 2008; in the data active = inhibition above about 40%;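 note: 0% = no compound tracer wells and 100% = peptide blocker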
Target sequence (Q07820 whole entry, looked up): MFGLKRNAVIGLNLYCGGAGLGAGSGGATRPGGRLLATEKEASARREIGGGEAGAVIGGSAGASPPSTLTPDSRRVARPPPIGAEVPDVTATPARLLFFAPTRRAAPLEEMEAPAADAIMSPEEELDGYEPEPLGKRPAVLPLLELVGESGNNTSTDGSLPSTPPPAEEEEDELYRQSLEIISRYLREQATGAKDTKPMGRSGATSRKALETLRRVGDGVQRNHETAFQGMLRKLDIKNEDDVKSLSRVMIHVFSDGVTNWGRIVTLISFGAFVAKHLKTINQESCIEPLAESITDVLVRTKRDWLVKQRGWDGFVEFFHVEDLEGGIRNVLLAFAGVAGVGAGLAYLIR
Mcl1 Noxa PPI: Mcl-1/Noxa binding inhibitors, primary screen, biochemical, TR-FRET, 1536-well | Induced myeloid leukemia cell differentiation protein Mcl-1 (Homo sapiens), Q07820 | TR-FRET Mcl-1/Noxa peptide binding, 2 h | 220,000 tested, 1.5% active | AID 1022, 2008 | inhibition, % at 21.7 µM;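 active = compounds that cut the protein-peptide binding signal by more than 50% relative to plate controls in a single-dose test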;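 note: His-tagged Mcl-1 with rhodamine Noxa BH3 peptide and terbium anti-His antibody; 0% = Mcl-1 plus Noxa peptide wells and 100% = peptide-only wells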
T cell HTS: modulators of CD8 T cell-vesicle binding, primary screen, mouse 2C CD8+ T cells, flow cytometry; 2C CD8+ T cell-vesicle binding; active compounds read low; response (vesicle binding), % at 7 µM; 330,000 tested, 0.068% active;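 active = response, share of CD8 T cells binding vesicles, and their 90th percentile fluorescence all below set limits, cut at about 80% in these data, passing the limit was not always enough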;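 note: values below 100% mean blocked vesicle binding to the CD8+ T cells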
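Also added: QL9-peptide-loaded Drosophila micro-vesicles bearing Ld, ICAM-1 and B7-1; Test system: purified 2C TCR transgenic mouse naive CD8+ T cells; Measured by: cytometric PE anti-B7-1 and Alexa647 anti-CD8 signals after 1% paraformaldehyde fixation; Timing: binding step 1.5 h, 37 °C, antibody labelling 20 min, ice.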
Mcl1 Bid PPI: Mcl-1/Bid binding inhibitors, primary screen, biochemical, TR-FRET, 1536-well; Induced myeloid leukemia cell differentiation protein Mcl-1 (Homo sapiens), Q07820; TR-FRET Mcl-1/Bid-Dy647 peptide binding; inhibition, % at 21.7 µM; 220,000 tested, 0.97% active; AID 1021, 2008;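 active = compounds that cut the binding signal by more than half at the single screening dose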;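 note: His-tagged Mcl-1 with europium anti-His antibody binding Bid BH3 peptide; 0% = Mcl-1 plus peptide wells and 100% = peptide-only wells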
MCL1 BIM primary: inhibitors of MCL1 binding to BIM-BH3, primary screen, biochemical, fluorescence polarization; 320,000 tested, 0.68% active; GST-MCL1 / FITC-Bim-BH3 fluorescence polarization; AID 2057, 2009; Induced myeloid leukemia cell differentiation protein Mcl-1 (Homo sapiens), Q07820; inhibition, % at 10.9 µM;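 active = inhibition above the mean inhibition of all tested compounds plus 3 SD, set per campaign, cut at about 40% in these data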;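 note: 0% = DMSO wells and 100% = unlabeled Bim-BH3 peptide control; higher means more loss of mP so more displacement of Bim peptide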
DSG3 Ab inh: inhibitors of pemphigus antibody binding to DSG3, primary screen, biochemical, bead-based, flow cytometry, scFv-GFP; Desmoglein-3 (Homo sapiens), P32926; AID 588358, 2011; 310,000 tested, 0.48% active; binding (percent of control), % at 10 µM; DSG3-coupled beads, scFv-anti-DSG3-GFP binding; active compounds read low;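 active = binding more than 3 SD below its plate's average and above zero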;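 note: hits lower antibody fragment binding to DSG3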
* marks the source's active call; other numbers are inactive results; i = inactive; · = not tested or not shown; + = active, no number.

SMILES | Bim-Mcl-1 | Mcl1 Noxa PPI | T cell HTS | Mcl1 Bid PPI | MCL1 BIM primary | DSG3 Ab inh
COc1ccccc1Oc1c(C)oc2c(CN3CCN(CCO)CC3)c(O)ccc2c1=O | 1.0 | -9.0 | 462.3 | -13.7 | 112.5* | ·
Cc1cccc(NS(=O)(=O)c2ccc(C)c(C(=O)NNC(=O)c3csc(N4CCOCC4)n3)c2)c1 | · | · | · | · | · | 101.3
O=C(Nc1ccccn1)c1ccc([N+](=O)[O-])cc1Cl | -3.0 | 2.5 | 543.4 | 94.2* | -1.9 | 133.3
O=c1oc2cc(O)ccc2cc1-c1nc2c(s1)CCc1ccccc1-2 | · | 53.6* | 768.3 | -37.4 | 26.9 | 106.4
CCOc1ccc(NC(=O)c2oc3ccccc3c2NC(=O)CC)cc1 | 0.0 | -10.7 | 292.6 | 77.6* | 5.4 | ·
Cc1ccc(C(=O)ONc2ccc(N=O)cc2)cc1 | 0.0 | 18.8 | 0.0 | -1.9 | 1.1 | 108.6
Cc1ccc(C2C(C#N)=C(N)Oc3c2sc2ccccc32)o1 (stereo not given) | 7.0 | 73.9* | 395.5 | -12.9 | 11.6 | ·
O=C(CN1CCC(n2nnc3cc(C(F)(F)F)ccc32)CC1)N1CCc2ccccc21 | 1.0 | 0.9 | 510.0 | 6.4 | 1.3 | 81.8*
COc1cc(C(Nc2ccccn2)c2ccc3ccc(C)nc3c2O)cc(OC)c1O (stereo not given) | -2.0 | 93.4* | 414.5 | 10.9 | 38.0 | 96.3
Cc1n[nH]c(=O)c2c(NC(=O)CSc3nn(-c4ccccc4)c(=S)s3)oc(C)c12 | · | · | 164.3 | · | -1.2 | 105.7
COc1nc(-c2ccccc2)cc(-c2ccc3c(c2)OCO3)c1C#N | · | 15.1 | 549.8 | 55.7* | 8.7 | 107.8
CCOC(=O)c1ccc(NS(=O)(=O)N2CCCCCC2)cc1 | 0.0 | 13.6 | 326.0 | 78.3* | 3.0 | 114.2
N#Cc1cnn(-c2ccccc2)c1NC(=O)c1ccccc1F | · | · | 208.5 | · | -2.0 | 101.0
COc1cc(/C=N/NC(=O)c2ccoc2C)cc(OC)c1O | -4.0 | 57.1* | 191.0 | -63.1 | 1.0 | 96.3
Cc1ccc(N(CC(=O)NC2CCCC2)C(=O)CNC(=O)c2cccs2)cc1F | · | · | 434.7 | · | -7.7 | 105.3
C=CCn1c(O)c(N=NC(=O)CNC(=O)/C=C/c2ccco2)c2ccccc21 | -2.0 | 69.4* | 226.6 | -16.4 | 28.6 | 83.7
CCOc1cc(N2CCOCC2)c(OCC)cc1NC(=O)CN1CCc2ccccc2C1 | 0.0 | 18.2 | 168.6 | 92.8* | 5.3 | 111.0
Cc1ccccc1C(=O)NNC(=S)NC(=O)c1cccs1 | · | · | 173.6 | · | 9.4 | 78.9*
O=C(/C=C/c1ccncc1)c1ccc(NC(=O)c2ccccc2F)cc1 | 8.0 | -15.2 | 232.6 | 51.5* | -23.8 | 105.7
COc1ccc2nc(NNC(=O)c3cc(=O)c4ccccc4o3)sc2c1 | 5.0 | 71.8* | 967.0 | -47.5 | 12.4 | 104.8
Cc1ccc(S(=O)(=O)N2CCCN(C(=O)c3cc4ccccc4[nH]3)CC2)cc1 | · | · | 218.8 | · | -3.0 | 119.2
COC(=O)N/N=C/c1cn(Cc2c(Cl)cccc2Cl)c2ccccc12 | 12.0 | 3.1 | 275.3 | -12.1 | 6.1 | 81.2*
CCc1nnc(NC(=O)CSc2nnc(-c3ccoc3C)n2-c2cccc(C)c2)s1 | -3.0 | -9.1 | i | -17.8 | 4.6 | 87.4
O=C(N/N=C/c1cccnc1)c1cc2c(ccc3ccccc32)o1 | 0.0 | 49.3 | 504.2 | 55.0* | -109.2 | 100.2
O=S(=O)(c1ccccc1)N1CCCCC1CCc1ccccc1 (stereo not given) | · | · | · | · | · | 98.0
SMILES | Bim-Mcl-1 | Mcl1 Noxa PPI | T cell HTS | Mcl1 Bid PPI | MCL1 BIM primary | DSG3 Ab inh
C=CCn1c(SCC(=O)c2[nH]c(C)c(C(=O)OC)c2C)nc2scc(-c3ccc(OC)c(OC)c3)c2c1=O | -5.0 | 52.8* | 281.3 | 65.2* | -1.0 | 101.2
O=C(O)c1cc(Nc2cc(Cl)c3nonc3c2[N+](=O)[O-])ccc1O | · | · | 176.9 | · | 26.9 | 104.7
CCc1nnc(NS(=O)(=O)c2ccc(NC(=S)NC(=O)/C=C/c3ccc([N+](=O)[O-])cc3)cc2)s1 | · | -6.2 | 454.0 | -16.1 | 1.9 | 93.8
N#C/C(=C/c1ccccc1OCc1ccc(F)cc1)c1ccc(C(=O)O)cc1 | · | · | 240.3 | · | -19.2 | 85.3
COc1cc(/C=C2/C(=N)N3C(c4ccccc4)=CSC3=NC2=O)ccc1OCC(=O)O | · | 36.6 | 290.5 | 10.9 | -2.8 | 95.5
C=CCn1c(O)c(N=NC(=S)Nc2ccccc2F)c2ccccc21 | -2.0 | -65.4 | 369.2 | -53.8 | 3.5 | 3.1*
Cc1cccc2sc(NNC(=O)c3cc(=O)c4ccccc4o3)nc12 | -5.0 | 36.6 | 573.2 | -56.5 | -13.1 | 105.1
O=C(COc1ccc(Cl)cc1)Nc1cc(NC(=O)COc2ccc(Cl)cc2)cc(C(=O)O)c1 | · | · | 248.9 | · | 10.2 | 103.3
COc1ccc(O)c(C(=O)c2cc(SCC(=O)O)c3nc4sc5c(c4c(=O)n3c2)CCCC5)c1 | · | 107.5* | 188.0 | 40.5 | 24.3 | 100.5
CC1(C(=O)N(CC(=O)NC2CCCC2)Cc2ccccc2)CC(=O)N=C2C=CC=CN21 (stereo not given) | · | · | 663.1 | · | 8.6 | 106.7
CCOC(=O)c1ccc(S(=O)(=O)N2CCNCC2)cc1 | -7.0 | 10.6 | 642.7 | 54.1* | 7.9 | 109.1
Nc1ncnc2c1ncn2[C@@H]1O[C@H](CNC(=O)[C@H]2CCC(=O)N2)[C@@H](O)[C@H]1O | · | · | · | · | · | 97.6
Cc1sc2nc3c(SC(C)C(=O)O)cc(C(=O)c4ccccc4O)cn3c(=O)c2c1C (stereo not given) | 12.0 | 22.6 | 292.1 | -64.4 | 4.3 | 109.1
COc1ccc(/C=N/NC(=O)c2nn(-c3ccc(C)c(C)c3)c(=O)c3ccccc23)cc1 | -3.0 | 5.1 | 269.6 | 4.6 | 1.4 | 98.4
Cc1cc(C)n(-c2nc3ccccc3s2)n1 | -1.0 | -2.5 | 172.5 | -19.9 | 2.0 | 110.3
COC(=O)CCC(=O)OC1(C)C(=O)C2=CN(C(CO)CO)C(c3ccc(OC)cc3)=CC2=C(Br)C1=O (stereo not given) | · | 19.4 | 196.8 | -57.7 | 39.9* | ·
Cc1nc(C)c(C(=O)Nc2nc3c(C)cccc3s2)o1 | 0.0 | 90.6* | 311.1 | -19.1 | 37.2 | 96.4
O=[N+]([O-])c1cccc(S(=O)(=O)NCC2CCCO2)c1 (stereo not given) | 51.0* | -12.9 | 330.8 | -20.2 | 3.6 | 102.4
CC(C)(C)N1C(=O)c2ccc(C(=O)O)cc2C1=O | -4.0 | 14.5 | 292.0 | 11.4 | 9.8 | 108.4
Cc1ccc(S(=O)(=O)N(Cc2cccc(F)c2)C(=O)N2CCN(C)CC2)cc1 | · | · | 305.9 | · | -0.3 | 98.2
Cc1ccc(Oc2ccc(Cl)cc2NC(=O)c2cnccn2)cc1 | 0.0 | -3.0 | 512.5 | -2.0 | 2.2 | 79.2*

From PubChem BioAssay
